In PubChem BioAssay AID651572 (The Scripps Research Institute Molecular Screening Center, 2012):
The whole screen tested about 360,000 compounds, of which about 950 (0.26%) were called active. The sample as a whole holds a higher share of actives than the screen did. A number with no mark means an inactive call.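 Rule for the calls: active = inhibition above a per-plate limit, mean inhibition of low control wells plus 3 SD (cut at about 25% in these data); inactive = the rest.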

The compounds below were run against ADP-ribosylation factor GTPase-activating protein 1 (Rattus norvegicus) (UniProt Q62848) (assay: inhibitors of rat ARFGAP1 GAP activity, primary screen, biochemical, fluorescence polarization, GDP tracer (AID 651572;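 note: 0% = DMSO wells with enzyme and 100% = wells lacking Arfgap1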)). Conditions: Arfgap1-stimulated ARF1 GTP hydrolysis, GDP FP detection; at 16.5 µM; active compounds read high.
How it was run: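 system = rat Arfgap1 catalytic domain, aa 1-136 | technique = FP, GDP Alexa 633 tracer displaced from anti-GDP antibody, 620/688 nm | compound = one concentration, 16.5 µM, DMSO 1.26% | medium = HEPES-based buffer, pH 7.5 | timing = compound-enzyme preincubation 20 min, reaction 120 min, detection 60 min, 25 °C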

ADP-ribosylation factor GTPase-activating protein 1 (Rattus norvegicus), sequence (Q62848 1-136 limits assumed): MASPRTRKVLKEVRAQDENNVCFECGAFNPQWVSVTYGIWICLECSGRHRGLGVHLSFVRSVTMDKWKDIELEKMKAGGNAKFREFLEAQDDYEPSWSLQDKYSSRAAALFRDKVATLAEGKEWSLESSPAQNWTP

Row | SMILES | inhibition
1 | COc1ccc(C(O)c2nc(-c3ccc(OC)nc3)cs2)cc1 (centres undefined) | 6.07%
2 | COc1cccc(-c2cc(CNC(=O)[C@@H](Cc3ccccc3)NC(=O)[C@H]3O[C@@H](n4cnc(C(N)=O)n4)[C@H](O)[C@@H]3O)no2)c1 | -9.08%
3 | COc1ccc(-c2csc(Nc3ccc(O)cc3)n2)cc1 | 24.8% (active)
4 | COc1cccc(CNc2nc(C(F)(F)F)nc3ccccc23)c1 | 27.8% (active)
5 | Cc1cc(S(=O)(=O)N2CCOCC2)ccc1OCC(=O)Nc1cccc(C(F)(F)F)c1 | 2.22%
6 | COCCCNC(=O)C[C@H]1C[C@@]2(C(=O)OC)C(=C[C@H](C(C)(C)C)O[C@@H]2C)N(Cc2ccc3c(c2)OCO3)C1=O | 2.5%
7 | COc1ccc(Cl)cc1NC(=O)CN1CCN(C(=O)N2CCOCC2)CC1 | 15%
8 | COC(=O)C1=C(C)N(Cc2cccc(C(F)(F)F)c2)C(=NCc2ccccc2)NC1c1ccccc1C(F)(F)F (centres undefined) | 18.8%
9 | C[C@@H]1CN([C@H](C)CO)C(=O)CCCn2cc(nn2)CO[C@H]1CN(C)C(=O)Nc1ccc(N2CCCCC2)cc1 | -7.3%
10 | CC(=O)c1cccc(-c2cnc3c(NC=O)cc(-c4ccccc4Oc4ccccc4)cn23)c1 | -2.03%
11 | O=C(C(=O)N1CCC(CNS(=O)(=O)Cc2ccccc2)CC1)c1cc2ccccc2o1 | 10.3%
12 | C[C@H](O)[C@@H]1CN2CCc3ccc(-c4ccc5c(c4)OCO5)cc3[C@@H]2C[C@@H]1N(C)C(=O)C1CCCCC1 | -7.53%
13 | CN(C)CCNC(=O)c1cccc(-c2cnc3c(NC=O)cc(-c4cccc(C(F)(F)F)c4)cn23)c1 | 5.54%
14 | COc1ccc(C(CNC(=O)c2cccc(NS(=O)(=O)c3ccc(C)c(F)c3)c2)N2CCCC2)cc1 (centres undefined) | 16.5%
15 | COc1cccc(CNC(=O)[C@H]2CCCN2C(=O)[C@H]2CCCN2C(=O)c2cc(F)cc(F)c2)c1 | 9.87%
16 | COC(=O)C1=C(C)N(Cc2ccccc2C(F)(F)F)C(=NCC2CC2)NC1c1cccc(Cl)c1 (centres undefined) | -11.5%
17 | Cc1cc(C)c2[nH]c(=O)c(C(c3nnnn3Cc3ccc4c(c3)OCO4)N3CCCC3)cc2c1 (centres undefined) | 6.09%
18 | COc1ccc(-c2ccccc2C2Cc3nnccc3CN2C(=O)Nc2ccccc2)cc1 (centres undefined) | 0.85%
19 | COc1ccc(/C=C2\SC(=S)N(CCCC(=O)NC3CCCC3)C2=O)cc1OC | 25.1% (active)
20 | O=C(NCc1ccccc1)[C@H]1CCCN1C(=O)[C@H]1CCCN1C(=O)c1cc(F)cc(F)c1 | -2.81%

Row | SMILES | inhibition
21 | C#CCNC(=O)C1=C[C@@H](c2ccccc2)[C@H](CCCO)[C@@H](OCC)O1 | 0.84%
22 | COC(=O)c1ccc(CN2C(=O)[C@]3(OCCC=C[C@H]3C)c3c(Br)cccc32)cc1 | 13.2%
23 | CC(=O)Nc1ccc(S(=O)(=O)Nc2nccc(/C=C/c3ccccc3F)n2)cc1 | -5.08%
24 | CCC(=O)Nc1ccc2c(c1)nc(CCN1CCN(c3ccccn3)CC1)n2C | -11.6%
25 | Cc1cc(C)cc(NC(=O)C2CCCN(S(=O)(=O)c3ccc4[nH]c(=O)ccc4c3)C2)c1 (centres undefined) | 27.2% (active)
26 | COc1ccc(CNC(=O)C(C)NCc2ccccc2Cl)cc1 (centres undefined) | -1.63%
27 | CC(C)(C)NC(=O)CSc1nnc(NC(=O)CCc2ccccc2)s1 | 0.73%
28 | CC[C@H](C)[C@H]1CNC(=O)C(=O)N1CC1CCN(CCc2ccc(OC)c(OC)c2)CC1 | 4.8%
29 | Nc1ncnc2c1ncn2[C@@H]1O[C@H](C(=O)N[C@@H](CCc2ccccc2)C(=O)N2CCCN(Cc3cccs3)CC2)[C@@H](O)[C@H]1O | -6.61%
30 | Fc1ccc(-c2ccc(-c3nn4c(-c5ccco5)nnc4s3)o2)cc1 | 3.63%
31 | COc1cccc(CNC(=O)[C@H]2CCCN2C(=O)[C@H]2CCCN2C(=O)c2ccc(F)cc2)c1 | 2.29%
32 | COc1ccc(S(=O)(=O)Nc2ccc3c(c2)C(=O)N([C@H](C)CO)C[C@H](C)[C@@H](CN(C)C)OCCCC[C@H](C)O3)cc1 | 1.2%
33 | COCc1[nH]nc2c1C(c1ccccc1)N(c1ccccc1)C2=O (centres undefined) | 8.17%
34 | O=C(NCCCN1CCOCC1)c1cnn2c(-c3ccccc3)cc(-c3ccccc3)nc12 | -2.5%
35 | CCO[C@@H]1OC(C(N)=O)=C[C@H](c2ccc(Br)cc2)[C@H]1CCCO | 37% (active)
36 | CC1CCN(C(=O)c2ncn3c2C(=O)N[C@@H](C)C3)CC1 | 5.31%
37 | O=C(CCc1ccccc1)Nc1nn[nH]n1 | 11.2%
38 | CCc1ccc(C2=CC(=O)CC(C)(C)C2=O)cc1 | 5.54%
39 | CCn1c(SCc2cc(=O)n3ccsc3n2)nc2ccccc21 | 26.2% (active)
